In PubChem BioAssay AID504826 (Southern Research Specialized Biocontainment Screening …, 2011):

Each molecule was assayed on HEp-2 viability, luminescence (CellTiter-Glo) (assay: viability of uninfected HEp-2 host cells – cell-based, synthesized compounds, set 9, cytotoxicity control for RSV antiviral project, dose response (AID 504826)).
In short: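 Test system: uninfected HEp-2 human cells, ATP-based viability; Measure: % viability and fitted CC50; Signal: CellTiter-Glo ATP luminescence; Timing: compound exposure six days at 37 °C, 5% CO2.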

| Structure (SMILES) | CC50 |
| --- | --- |
| COCCCNC(=O)c1ccc(Cn2c(=O)c3ccccc3n(Cc3ccc(Br)cc3)c2=O)cc1 | 126 µM |
| COc1ccccc1CNC(=O)C1CCN(S(=O)(=O)c2cccc3nonc23)CC1 | 146 µM |
| COCCCNC(=O)c1ccc(Cn2c(=O)c3ccccc3n(Cc3ccc(C(F)(F)F)cc3)c2=O)cc1 | 95.7 µM |
| COCCCNC(=O)c1ccc(Cn2c(=O)c3ccccc3n(Cc3ccc([N+](=O)[O-])cc3)c2=O)cc1 | 115 µM |
| Cc1ccc(C)c(NC(=O)[C@@H]2CCCN2S(=O)(=O)c2cccc3cccnc23)c1 | 25 µM |
| COCCCNC(=O)c1ccc(Cn2c(=O)c3ccccc3n(Cc3ccc(OC)cc3)c2=O)cc1 | 121 µM |
| COCCCNC(=O)c1ccc(Cn2c(=O)c3ccccc3n(Cc3ccc(C)c(C(F)(F)F)c3)c2=O)cc1 | 75.2 µM |
